Results on 19 compounds are retold here after ChEMBL document CHEMBL3616427, “Design, synthesis, and biological evaluation of amide imidazole derivatives as novel metabolic enzyme CYP26A1 inhibitors” (Bioorg Med Chem, 2015).

SMILES strings stand for the structures.

In data set [1] the target is T1, Cytochrome P450 26A1 (Homo sapiens, UniProt O43174).
T1 sequence (O43174 whole entry): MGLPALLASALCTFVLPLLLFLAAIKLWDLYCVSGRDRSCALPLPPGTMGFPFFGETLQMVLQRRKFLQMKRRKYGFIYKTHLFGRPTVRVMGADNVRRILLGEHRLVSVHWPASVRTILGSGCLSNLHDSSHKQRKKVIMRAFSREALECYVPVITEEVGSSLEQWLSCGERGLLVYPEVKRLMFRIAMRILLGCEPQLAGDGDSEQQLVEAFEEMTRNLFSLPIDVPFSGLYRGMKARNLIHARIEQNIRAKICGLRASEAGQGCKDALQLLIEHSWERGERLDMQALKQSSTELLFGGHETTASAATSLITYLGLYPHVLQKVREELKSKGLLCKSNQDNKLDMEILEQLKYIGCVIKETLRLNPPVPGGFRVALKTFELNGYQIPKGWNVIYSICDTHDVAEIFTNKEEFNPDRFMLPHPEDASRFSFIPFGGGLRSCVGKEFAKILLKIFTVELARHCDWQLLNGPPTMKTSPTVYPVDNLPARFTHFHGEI
Description: Inhibition of CYP26A1 (unknown origin).

The test system of data set [2] is HL-60. In words: Induction of cell differentiation in human HL60 cells at 10 uM incubated for 72 hrs in presence of 0.1 uM ATRA by NBT dye based assay. The class given is functional.
Data set [3] relates to HL-60. In words: Growth inhibition of human HL60 cells at 10 uM incubated for 48 hrs in presence of 0.1 uM ATRA by MTT assay. The class given is functional. An outline of the steps:
(§1)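 HL-60 cells plated at 1–104 cells/well (so in the source) and held 24 h at 37 °C, then exposed 48 h to inhibitor at 10 µM and/or ATRA at 0.1 µM. MTT (2 mg/mL) was added for 4 h at 37 °C, the supernatant was discarded, formazan was dissolved in DMSO and absorbance read at 570 nm. Percent growth inhibition reported.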
(Tetrazolium assays rely on reduction of a dye to a coloured formazan, in cell work by metabolically active cells.)

The test system of data set [4] is HL-60. Description: Induction of cell differentiation in human HL60 cells at 10 uM incubated for 72 hrs by NBT dye based assay. The class given is functional.
The target of data set [5] is T1, Cytochrome P450 26A1. Description: Inhibition of CYP26A1 in ATRA-induced human HL60 cell microsomes incubated for 30 mins in dark condition with NADPH and ATRA by HPLC method. The class given is cell-based, HL-60.
Data set [6] relates to HL-60. In words: Growth inhibition of human HL60 cells at 10 uM incubated for 48 hrs by MTT assay. The class given is functional. Particulars: HL-60, 48 h, read-out: GI. An outline of the steps: as §1
Data set [7] deals with T1, Cytochrome P450 26A1. In words: Inhibition of CYP26A1-mediated ATRA metabolism in human HL60 cells assessed as ATRA level at 5 uM incubated for 72 hrs by HPLC method (reference value: 3.6 uM). The class given is cell-based. Particulars: hl-60, 72 h.
Data set [8] has as its target T1, Cytochrome P450 26A1. In words: Inhibition of CYP26A1-mediated ATRA metabolism in human HL60 cells assessed as ATRA level at 5 uM incubated for 96 hrs by HPLC method (reference value: 1.21 uM). The class given is cell-based. The following applies: hl-60, 96 h.
In data set [9] the target is T1, Cytochrome P450 26A1. Description: Inhibition of CYP26A1-mediated ATRA metabolism in human HL60 cells assessed as ATRA level at 5 uM incubated for 24 hrs by HPLC method (reference value: 7.19 uM). Particulars: hl-60, 24 h. The class given is cell-based.
For data set [10], the target named is T1, Cytochrome P450 26A1. Description: Inhibition of CYP26A1-mediated ATRA metabolism in human HL60 cells assessed as ATRA level at 5 uM incubated for 48 hrs by HPLC method (reference value: 4.95 uM). The class given is cell-based. The following applies: hl-60, 48 h.
For a further data set, the target named is Cytochrome P450 3A4 (Homo sapiens, UniProt P08684). In words: Inhibition of CYP3A4 (unknown origin) incubated for 45 mins using NADPH by fluorescence assay. The class given is ADME.
Sequence of Cytochrome P450 3A4 (P08684 whole entry): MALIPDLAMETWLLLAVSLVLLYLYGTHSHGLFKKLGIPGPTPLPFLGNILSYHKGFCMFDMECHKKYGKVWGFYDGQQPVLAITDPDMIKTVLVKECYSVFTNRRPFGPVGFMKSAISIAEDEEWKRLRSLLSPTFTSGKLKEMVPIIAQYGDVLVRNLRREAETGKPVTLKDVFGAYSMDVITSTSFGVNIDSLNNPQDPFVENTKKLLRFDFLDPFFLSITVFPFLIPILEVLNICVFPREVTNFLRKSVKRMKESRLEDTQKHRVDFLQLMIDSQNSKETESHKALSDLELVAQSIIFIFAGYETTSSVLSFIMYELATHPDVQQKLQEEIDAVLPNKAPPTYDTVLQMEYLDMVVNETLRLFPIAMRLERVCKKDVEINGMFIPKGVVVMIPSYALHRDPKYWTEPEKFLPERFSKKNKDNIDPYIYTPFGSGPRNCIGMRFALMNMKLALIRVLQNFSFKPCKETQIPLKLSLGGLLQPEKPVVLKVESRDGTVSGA
In another data set the target is Cytochrome P450 2D6 (Homo sapiens, UniProt P10635). Description: Inhibition of CYP2D6 (unknown origin) incubated for 45 mins using NADPH and ATRA by HPLC assay. The class given is ADME.
Sequence of Cytochrome P450 2D6 (P10635 whole entry): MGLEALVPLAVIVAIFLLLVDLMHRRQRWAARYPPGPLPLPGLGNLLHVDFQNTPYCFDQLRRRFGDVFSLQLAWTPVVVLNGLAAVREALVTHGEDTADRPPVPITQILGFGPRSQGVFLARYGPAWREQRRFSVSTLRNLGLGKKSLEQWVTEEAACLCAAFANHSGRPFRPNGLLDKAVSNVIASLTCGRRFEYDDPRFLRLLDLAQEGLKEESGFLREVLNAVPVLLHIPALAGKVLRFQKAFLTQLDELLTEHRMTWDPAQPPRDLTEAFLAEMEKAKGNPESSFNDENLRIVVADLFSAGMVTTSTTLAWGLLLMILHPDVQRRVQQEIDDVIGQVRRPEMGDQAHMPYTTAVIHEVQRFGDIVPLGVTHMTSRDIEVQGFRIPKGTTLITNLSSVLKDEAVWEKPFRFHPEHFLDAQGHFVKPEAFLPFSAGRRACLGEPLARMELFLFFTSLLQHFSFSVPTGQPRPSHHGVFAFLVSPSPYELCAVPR
The nature of data set [11]: Selectivity index, ratio of IC50 for CYP2D6 (unknown origin) to IC50 for CYP26A1 in ATRA-induced human HL60 cell microsomes. Also noted: species or system HL-60.
Data set [12] in a line: Selectivity index, ratio of IC50 for CYP3A4 (unknown origin) to IC50 for CYP26A1 in ATRA-induced human HL60 cell microsomes. Also noted: species or system HL-60.
For data set [13], the system named is HL-60. In words: Growth inhibition of human HL60 cells at 0.1 uM incubated for 48 hrs by MTT assay. The class given is functional. Particulars: HL-60, 48 h, read-out: GI. An outline of the steps: as §1
Data set [14] deals with HL-60. In words: Induction of cell differentiation in human HL60 cells at 0.1 uM incubated for 72 hrs by NBT dye based assay. The class given is functional.

By IC50 is commonly meant the concentration needed to halve the response being measured. Low readings indicate greater potency, high ones weaker potency. On Cytochrome P450 26A1 [1], `CCC(CC)[C@H](c1ccc(Nc2nc3ccccc3s2)cc1)n1cncn1` had an IC50 of 4 nM.
Consider `COC(=O)C(Cn1ccnc1)NC(=O)c1ccc(-c2ccccc2)cc1` (stereo not drawn), for which the Activity in the data set with HL-60 [2] was 47.69%; in the data set on HL-60 [4] it was 0%. The “growth inhibition (GI)” value in the data set on HL-60 [3] is listed as 51.38%. On Cytochrome P450 26A1 [5], this compound returned an IC50 of 370 nM. The inhibition of growth at 10 µM in the data set on HL-60 [6] is 9.64%.
For `CCOC(=O)C(Cn1ccnc1)NC(=O)c1ccc(-c2ccccc2)cc1` (stereo not drawn), in that order: 45.64%, 0%, 48.19%, 650 nM and 7.61%.
With `CCCOC(=O)C(Cn1ccnc1)NC(=O)c1ccc(-c2ccccc2)cc1` (stereo not drawn), the Activity in the data set with HL-60 [2] worked out at 44.78%; in the data set with HL-60 [4], 0%. The “growth inhibition (GI)” value in the data set with HL-60 [3] is listed as 42.92%. At Cytochrome P450 26A1 [5], this compound had an IC50 of 790 nM. Further, in the data set with HL-60 [6], the inhibition of growth at 10 µM came to 5.04%.
Turning to `CC(C)OC(=O)C(Cn1ccnc1)NC(=O)c1ccc(-c2ccccc2)cc1` (stereo not drawn), the results for the Activity in the data set with HL-60 [2] and with HL-60 [4] were 53.91% and 0%, respectively. For the same compound, the “growth inhibition (GI)” value in the data set with HL-60 [3] is 54.58%. At Cytochrome P450 26A1 [5], this compound came in with an IC50 of 540 nM. Further, the inhibition of growth at 10 µM in the data set on HL-60 [6] is 6.58%.
For `CC(C)COC(=O)C(Cn1ccnc1)NC(=O)c1ccc(-c2ccccc2)cc1` (stereo not drawn), in that order: 39.87%, 0%, 46.55%, 970 nM and 8.99%.
On to `COC(=O)C(Cn1ccnc1)NC(=O)c1c(C)nn(-c2ccccc2)c1Cl` (stereo not drawn), for which the Activity with HL-60 [2] was found to be 50.51%; with HL-60 [4], 0%; on Cytochrome P450 26A1 [7], 5.67 µM; on Cytochrome P450 26A1 [8], 3.51 µM; on Cytochrome P450 26A1 [9] it was 9.3 µM; on Cytochrome P450 26A1 [10], 7.45 µM. The “growth inhibition (GI)” value in the data set on HL-60 [3] is reported as 55.36%. Also, the figures for the IC50 against Cytochrome P450 26A1 [5], on Cytochrome P450 3A4 and against Cytochrome P450 2D6 were 220 nM, 1.17 µM and 5.56 µM, respectively. In addition, the inhibition of growth at 10 µM with HL-60 [6] came out at 10.9%.
As to `CCOC(=O)C(Cn1ccnc1)NC(=O)c1c(C)nn(-c2ccccc2)c1Cl` (stereo not drawn), the results for the Activity in the data set on HL-60 [2] and in the data set on HL-60 [4] were 46.44% and 0%, respectively. Besides, in the data set on HL-60 [3], the “growth inhibition (GI)” value came out at 52.17%. This compound gave an IC50 on Cytochrome P450 26A1 [5] of 600 nM. The inhibition of growth at 10 µM with HL-60 [6] is 7.25%.
For `CCCOC(=O)C(Cn1ccnc1)NC(=O)c1c(C)nn(-c2ccccc2)c1Cl` (stereo not drawn), in that order: 43.83%, 0%, 45.58%, 620 nM and 6.59%.
On to `Cc1nn(-c2ccccc2)c(Cl)c1C(=O)NC(Cn1ccnc1)C(=O)OC(C)C` (stereo not drawn), for which the Activity came out at 51.85% in the data set on HL-60 [2]; 0% in the data set on HL-60 [4]; 6.06 µM at Cytochrome P450 26A1 [7]; 4.41 µM at Cytochrome P450 26A1 [8]; 9.22 µM on Cytochrome P450 26A1 [9]; 7.87 µM at Cytochrome P450 26A1 [10]. Also, the “growth inhibition (GI)” value in the data set with HL-60 [3] was 44.79%. In addition, the results for the IC50 on Cytochrome P450 26A1 [5], at Cytochrome P450 3A4 and on Cytochrome P450 2D6 were 460 nM, 4.92 µM and 9.64 µM, respectively. Besides, the Ratio IC50 worked out at 21 in data set [11] and 11 in [12]. Further, the inhibition of growth at 10 µM with HL-60 [6] turned out to be 4.98%.
On to `Cc1nn(-c2ccccc2)c(Cl)c1C(=O)NC(Cn1ccnc1)C(=O)OCC(C)C` (stereo not drawn), for which the Activity is reported as 40.79% in the data set with HL-60 [2] and 0% with HL-60 [4]. In the data set on HL-60 [3], the “growth inhibition (GI)” value worked out at 43.54%. Moreover, on Cytochrome P450 26A1 [5], the IC50 was 1020 nM. Also, the inhibition of growth at 10 µM with HL-60 [6] amounted to 8.24%.
The corresponding values for `COC(=O)C(Cn1ccnc1)NC(=O)c1nc2ccccc2s1` (stereo not drawn) are 49.11%, 0%, 50.36%, 410 nM and 8.64%.
For `CCOC(=O)C(Cn1ccnc1)NC(=O)c1nc2ccccc2s1` (stereo not drawn), in that order: 48.31%, 0%, 45.4%, 740 nM and 6.66%.
For `CCCOC(=O)C(Cn1ccnc1)NC(=O)c1nc2ccccc2s1` (stereo not drawn), in that order: 42.62%, 0%, 47.83%, 840 nM and 7.64%.
Consider `CC(C)OC(=O)C(Cn1ccnc1)NC(=O)c1nc2ccccc2s1` (stereo not drawn), for which the Activity in the data set on HL-60 [2] is 50.85%; in the data set with HL-60 [4], 0%. Besides, the “growth inhibition (GI)” value in the data set on HL-60 [3] is given as 46.36%. Besides, the IC50 against Cytochrome P450 26A1 [5] came to 630 nM. For the same compound, the inhibition of growth at 10 µM with HL-60 [6] amounted to 5.04%.
`CC(C)COC(=O)C(Cn1ccnc1)NC(=O)c1nc2ccccc2s1` (stereo not drawn): the Activity came to 38.62% in the data set with HL-60 [2] and 0% in the data set on HL-60 [4]. The “growth inhibition (GI)” value in the data set with HL-60 [3] is 43.33%. On Cytochrome P450 26A1 [5], this compound had an IC50 of 1110 nM. In the data set on HL-60 [6], the inhibition of growth at 10 µM is 9.49%.
Regarding `CC(C(c1ccc(Nc2nc3ccccc3s2)cc1)n1cncn1)N(C)C` (stereo not drawn), half-maximal inhibition at Cytochrome P450 26A1 [1] (IC50) required 10 nM.
`Clc1cccc(C(c2ccc3[nH]cnc3c2)n2ccnc2)c1` (stereo not drawn) [LIAROZOLE]: the Activity in the data set with HL-60 [2] amounted to 45.55%; with HL-60 [4], 0%. Further, in the data set with HL-60 [3], the “growth inhibition (GI)” value stood at 48.37%. This compound showed an IC50 at Cytochrome P450 2D6 of 4.76 µM. Further, in the data set on HL-60 [6], the inhibition of growth at 10 µM is 16.4%.
In the case of `CC1=C(/C=C/C(C)=C/C=C/C(C)=C/C(=O)O)C(C)(C)CCC1` [TRETINOIN], the inhibition of growth at 0.1 µM in the data set with HL-60 [13] worked out at 21.8%. In the data set with HL-60 [14], the Activity is on record as 28.04%.
